Test results: ChEMBL document CHEMBL3627606, “Development of Novel, CNS Penetrant Positive Allosteric Modulators for the Metabotropic Glutamate Receptor Subtype 1 (mGlu1), Based on an N-(3-Chloro-4-(1,3-dioxoisoindolin-2-yl)phenyl)-3-methylfuran-2-carboxamide Scaffold, That Potentiate Wild Type and Mutant mGlu1 Receptors Found in …” (J Med Chem, 2015)

Tests used:
[1] = biological target: Metabotropic glutamate receptor 8 (Homo sapiens) (UniProt O00222); assay: Positive allosteric modulation of mGlu8 receptor (unknown origin) assessed as potentiation of glutamate-induced response by cell-based assay
Chain of Metabotropic glutamate receptor 8 (Homo sapiens) (O00222 whole entry): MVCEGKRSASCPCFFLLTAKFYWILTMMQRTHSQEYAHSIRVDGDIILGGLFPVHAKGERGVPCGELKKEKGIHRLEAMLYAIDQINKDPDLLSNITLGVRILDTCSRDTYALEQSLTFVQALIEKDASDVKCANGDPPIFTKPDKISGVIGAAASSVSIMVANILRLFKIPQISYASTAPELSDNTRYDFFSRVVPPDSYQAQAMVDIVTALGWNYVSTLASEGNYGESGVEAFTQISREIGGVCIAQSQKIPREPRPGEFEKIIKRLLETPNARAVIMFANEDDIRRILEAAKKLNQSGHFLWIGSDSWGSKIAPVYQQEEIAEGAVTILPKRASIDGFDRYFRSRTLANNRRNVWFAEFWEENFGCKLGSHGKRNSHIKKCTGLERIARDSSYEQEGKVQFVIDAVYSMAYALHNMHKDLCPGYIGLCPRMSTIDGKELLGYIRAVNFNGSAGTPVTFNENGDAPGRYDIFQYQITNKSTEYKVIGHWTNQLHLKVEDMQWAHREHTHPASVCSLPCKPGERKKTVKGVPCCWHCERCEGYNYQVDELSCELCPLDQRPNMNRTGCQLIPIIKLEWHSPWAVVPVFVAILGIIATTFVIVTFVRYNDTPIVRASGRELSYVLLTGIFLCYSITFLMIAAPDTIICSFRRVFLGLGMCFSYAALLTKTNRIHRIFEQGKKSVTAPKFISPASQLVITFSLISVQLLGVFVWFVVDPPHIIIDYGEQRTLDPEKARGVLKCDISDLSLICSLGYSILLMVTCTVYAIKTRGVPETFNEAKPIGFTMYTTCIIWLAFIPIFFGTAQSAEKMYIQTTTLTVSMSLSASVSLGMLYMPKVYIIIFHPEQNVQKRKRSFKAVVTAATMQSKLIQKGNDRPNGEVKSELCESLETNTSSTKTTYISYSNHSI
How it was run: (§1)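 Selectivity counterscreen at the other mGlu subtypes using the standard fold-shift paradigm. Compound was tested at 10 μM against the glutamate concentration-response curve, and the shift of that curve was read.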

[2] = biological target: Metabotropic glutamate receptor 2 (Homo sapiens) (UniProt Q14416); assay: Positive allosteric modulation of mGlu2 receptor (unknown origin) assessed as potentiation of glutamate-induced response by cell-based assay; how it was run: as §1
Chain of Metabotropic glutamate receptor 2 (Homo sapiens) (Q14416 19-872 limits assumed): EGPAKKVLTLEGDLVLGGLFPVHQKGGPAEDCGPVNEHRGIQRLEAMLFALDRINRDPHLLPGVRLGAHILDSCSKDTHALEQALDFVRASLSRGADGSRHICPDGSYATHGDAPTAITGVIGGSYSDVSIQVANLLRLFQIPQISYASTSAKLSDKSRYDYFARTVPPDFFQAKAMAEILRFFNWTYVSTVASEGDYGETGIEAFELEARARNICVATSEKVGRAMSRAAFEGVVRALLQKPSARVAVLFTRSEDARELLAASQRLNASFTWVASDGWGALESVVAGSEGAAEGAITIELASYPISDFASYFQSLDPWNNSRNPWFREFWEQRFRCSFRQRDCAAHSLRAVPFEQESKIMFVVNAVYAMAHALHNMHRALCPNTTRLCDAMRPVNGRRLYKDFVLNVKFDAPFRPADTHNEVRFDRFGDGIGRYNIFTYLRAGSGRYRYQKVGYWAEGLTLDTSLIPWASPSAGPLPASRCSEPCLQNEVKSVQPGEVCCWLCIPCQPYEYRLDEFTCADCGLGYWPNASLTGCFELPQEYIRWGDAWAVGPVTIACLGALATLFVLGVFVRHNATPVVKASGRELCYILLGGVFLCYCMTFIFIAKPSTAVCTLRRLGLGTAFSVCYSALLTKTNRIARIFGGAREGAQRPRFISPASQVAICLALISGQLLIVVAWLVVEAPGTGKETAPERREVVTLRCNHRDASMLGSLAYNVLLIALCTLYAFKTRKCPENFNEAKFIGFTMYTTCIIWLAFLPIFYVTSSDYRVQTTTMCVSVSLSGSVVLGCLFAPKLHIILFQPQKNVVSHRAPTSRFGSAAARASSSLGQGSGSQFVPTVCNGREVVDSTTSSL

[3] = biological target: Cytochrome P450 3A4 (Homo sapiens, UniProt P08684); assay: Inhibition of CYP3A4 in human liver microsomes by LC-MS/MS analysis; assay type: ADME
Chain of Cytochrome P450 3A4 (P08684 whole entry): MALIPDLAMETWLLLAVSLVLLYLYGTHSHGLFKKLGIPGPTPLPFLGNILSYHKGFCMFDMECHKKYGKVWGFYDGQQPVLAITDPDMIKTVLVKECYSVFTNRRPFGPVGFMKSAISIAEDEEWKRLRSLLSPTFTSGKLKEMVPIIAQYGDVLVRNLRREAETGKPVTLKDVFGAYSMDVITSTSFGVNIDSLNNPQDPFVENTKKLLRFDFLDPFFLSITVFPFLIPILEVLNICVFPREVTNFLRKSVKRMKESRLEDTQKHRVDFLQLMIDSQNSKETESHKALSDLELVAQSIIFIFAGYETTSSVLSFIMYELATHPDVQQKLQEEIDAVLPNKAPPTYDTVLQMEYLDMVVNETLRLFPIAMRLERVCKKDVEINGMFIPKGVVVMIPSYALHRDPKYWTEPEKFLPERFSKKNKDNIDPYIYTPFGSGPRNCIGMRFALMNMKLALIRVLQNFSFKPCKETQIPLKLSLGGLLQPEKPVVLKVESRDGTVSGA

[4] = biological target: Cytochrome P450 2D6 (Homo sapiens, UniProt P10635); assay: Inhibition of CYP2D6 in human liver microsomes by LC-MS/MS analysis; assay type: ADME
[5] = tested on: Plasma; assay: Fraction unbound in human plasma; assay type: ADME, cell-free
[6] = biological target: Metabotropic glutamate receptor 1 (Rattus norvegicus) (UniProt P23385); assay: Positive allosteric modulation of rat mGlu1 receptor assessed as potentiation of glutamate-induced calcium mobiliztion by cell based assay relative to glutamate; assay type: functional
How it was run: (§2)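 Rat mGlu1 WT calcium mobilization concentration-response curves. EC50 and % Glu Max were derived from the curves.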

[7] = biological target: T1, Metabotropic glutamate receptor 1 (Homo sapiens, UniProt Q13255); assay: Positive allosteric modulation of human mGlu1 receptor in HEK293 cells assessed as potentiation of glutamate-induced calcium mobiliztion at 10 uM by Fluo-4AM dye based fluorescence analysis; assay type: functional, cell-based
Target sequence in this assay (Q13255 19-1194 limits assumed): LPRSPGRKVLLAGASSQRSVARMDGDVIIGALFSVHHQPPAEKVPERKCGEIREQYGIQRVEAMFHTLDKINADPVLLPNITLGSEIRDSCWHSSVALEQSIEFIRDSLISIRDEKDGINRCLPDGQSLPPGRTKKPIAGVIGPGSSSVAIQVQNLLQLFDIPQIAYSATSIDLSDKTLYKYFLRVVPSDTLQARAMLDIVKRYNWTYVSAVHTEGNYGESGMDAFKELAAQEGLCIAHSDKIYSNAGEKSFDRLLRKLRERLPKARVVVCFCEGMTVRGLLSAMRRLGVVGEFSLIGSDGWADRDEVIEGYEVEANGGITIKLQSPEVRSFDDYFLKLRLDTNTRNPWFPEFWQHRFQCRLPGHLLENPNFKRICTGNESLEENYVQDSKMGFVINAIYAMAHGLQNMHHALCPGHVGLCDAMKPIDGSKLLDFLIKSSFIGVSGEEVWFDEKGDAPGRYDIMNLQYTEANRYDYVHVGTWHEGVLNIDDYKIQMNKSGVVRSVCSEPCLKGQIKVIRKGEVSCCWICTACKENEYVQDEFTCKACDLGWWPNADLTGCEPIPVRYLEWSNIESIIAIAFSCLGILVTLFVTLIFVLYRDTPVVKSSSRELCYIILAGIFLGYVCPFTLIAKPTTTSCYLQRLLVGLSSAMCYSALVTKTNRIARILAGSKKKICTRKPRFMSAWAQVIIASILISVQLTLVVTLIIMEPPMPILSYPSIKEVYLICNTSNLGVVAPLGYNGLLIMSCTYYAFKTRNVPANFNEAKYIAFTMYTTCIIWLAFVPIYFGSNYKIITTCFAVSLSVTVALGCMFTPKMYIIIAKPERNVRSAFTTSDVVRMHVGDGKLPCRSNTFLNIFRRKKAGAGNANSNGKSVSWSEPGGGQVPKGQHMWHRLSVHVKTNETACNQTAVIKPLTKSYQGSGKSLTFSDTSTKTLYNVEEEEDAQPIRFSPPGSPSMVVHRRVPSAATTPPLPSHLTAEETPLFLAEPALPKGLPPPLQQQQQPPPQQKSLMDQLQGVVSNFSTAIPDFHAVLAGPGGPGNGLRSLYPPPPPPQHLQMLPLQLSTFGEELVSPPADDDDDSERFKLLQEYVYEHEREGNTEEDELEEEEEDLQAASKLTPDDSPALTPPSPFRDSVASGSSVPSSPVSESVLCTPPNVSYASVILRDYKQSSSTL

[8] = biological target: T2, Cytochrome P450 1A2 (Homo sapiens, UniProt P05177); assay: Inhibition of CYP1A2 in human liver microsomes by LC-MS/MS analysis; assay type: ADME
T2 sequence (P05177 whole entry): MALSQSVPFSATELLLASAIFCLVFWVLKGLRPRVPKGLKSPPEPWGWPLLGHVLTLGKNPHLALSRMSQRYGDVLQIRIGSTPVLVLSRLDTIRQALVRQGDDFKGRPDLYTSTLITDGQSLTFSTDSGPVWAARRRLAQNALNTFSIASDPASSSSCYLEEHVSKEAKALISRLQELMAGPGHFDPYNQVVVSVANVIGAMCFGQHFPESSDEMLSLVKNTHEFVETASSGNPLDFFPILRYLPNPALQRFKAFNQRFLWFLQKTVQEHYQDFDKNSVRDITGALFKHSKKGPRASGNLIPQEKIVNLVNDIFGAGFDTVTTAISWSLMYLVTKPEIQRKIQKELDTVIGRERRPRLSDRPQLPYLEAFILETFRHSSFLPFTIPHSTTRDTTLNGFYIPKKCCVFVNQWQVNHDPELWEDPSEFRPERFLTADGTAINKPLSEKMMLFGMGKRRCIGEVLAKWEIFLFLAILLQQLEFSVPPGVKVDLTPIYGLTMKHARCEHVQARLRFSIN

[9] = Plasma clearance in Sprague-Dawley rat at 0.2 mg/kg, iv by LC-MS/MS analysis
[10] = tested on: Plasma; assay: Fraction unbound in rat plasma; assay type: ADME, cell-free
[11] = Mean residence time in Sprague-Dawley rat at 0.2 mg/kg, iv by LC-MS/MS analysis; conditions: in vivo
[12] = biological target: Metabotropic glutamate receptor 1 (Rattus norvegicus, UniProt P23385); assay: Positive allosteric modulation of rat mGlu1 receptor assessed as potentiation of glutamate-induced calcium mobiliztion by cell based assay; assay type: functional; how it was run: as §2
[13] = biological target: Metabotropic glutamate receptor 4 (Homo sapiens, UniProt Q14833); assay: Positive allosteric modulation of human mGlu4 receptor assessed as potentiation of glutamate-induced calcium mobiliztion by cell based assay relative to PHCCC
[14] = tested on: Brain; assay: Drug concentration in C57BL/6 mouse brain at 100 mg/kg, ip administered as single dose; assay type: ADME, organism-based; conditions: in vivo, read-out: Drug uptake
[15] = biological target: T1, Metabotropic glutamate receptor 1; assay: Positive allosteric modulation of human mGlu1 receptor in HEK293 cells assessed as potentiation of glutamate-induced calcium mobiliztion by Fluo-4AM dye based fluorescence analysis relative to glutamate; assay type: functional, cell-based
Target sequence in this assay (Q13255 19-1194 limits assumed): as the sequence (Q13255 19-1194 limits assumed) above

[16] = species: Homo sapiens; assay: Selectivity index, ratio of EC50 for human mGlu4 receptor to EC50 for human mGlu1 receptor
[17] = species: Homo sapiens; assay: Intrinsic clearance in human hepatocytes at 1 uM by LC-MS/MS analysis; conditions: read-out: CLH
[18] = tested on: Metabotropic glutamate receptor 1 (Homo sapiens), Q13255 [Y632H]; assay: Agonist activity at human mGlu1 Y632H mutant receptor expressed in HEK293 cells assessed as calcium mobilization at > 1 uM uM by Fluo-4AM dye based fluorescence analysis; assay type: functional, cell-based
Chain of Metabotropic glutamate receptor 1 (Homo sapiens), Q13255 [Y632H] (Q13255 whole entry Y632H): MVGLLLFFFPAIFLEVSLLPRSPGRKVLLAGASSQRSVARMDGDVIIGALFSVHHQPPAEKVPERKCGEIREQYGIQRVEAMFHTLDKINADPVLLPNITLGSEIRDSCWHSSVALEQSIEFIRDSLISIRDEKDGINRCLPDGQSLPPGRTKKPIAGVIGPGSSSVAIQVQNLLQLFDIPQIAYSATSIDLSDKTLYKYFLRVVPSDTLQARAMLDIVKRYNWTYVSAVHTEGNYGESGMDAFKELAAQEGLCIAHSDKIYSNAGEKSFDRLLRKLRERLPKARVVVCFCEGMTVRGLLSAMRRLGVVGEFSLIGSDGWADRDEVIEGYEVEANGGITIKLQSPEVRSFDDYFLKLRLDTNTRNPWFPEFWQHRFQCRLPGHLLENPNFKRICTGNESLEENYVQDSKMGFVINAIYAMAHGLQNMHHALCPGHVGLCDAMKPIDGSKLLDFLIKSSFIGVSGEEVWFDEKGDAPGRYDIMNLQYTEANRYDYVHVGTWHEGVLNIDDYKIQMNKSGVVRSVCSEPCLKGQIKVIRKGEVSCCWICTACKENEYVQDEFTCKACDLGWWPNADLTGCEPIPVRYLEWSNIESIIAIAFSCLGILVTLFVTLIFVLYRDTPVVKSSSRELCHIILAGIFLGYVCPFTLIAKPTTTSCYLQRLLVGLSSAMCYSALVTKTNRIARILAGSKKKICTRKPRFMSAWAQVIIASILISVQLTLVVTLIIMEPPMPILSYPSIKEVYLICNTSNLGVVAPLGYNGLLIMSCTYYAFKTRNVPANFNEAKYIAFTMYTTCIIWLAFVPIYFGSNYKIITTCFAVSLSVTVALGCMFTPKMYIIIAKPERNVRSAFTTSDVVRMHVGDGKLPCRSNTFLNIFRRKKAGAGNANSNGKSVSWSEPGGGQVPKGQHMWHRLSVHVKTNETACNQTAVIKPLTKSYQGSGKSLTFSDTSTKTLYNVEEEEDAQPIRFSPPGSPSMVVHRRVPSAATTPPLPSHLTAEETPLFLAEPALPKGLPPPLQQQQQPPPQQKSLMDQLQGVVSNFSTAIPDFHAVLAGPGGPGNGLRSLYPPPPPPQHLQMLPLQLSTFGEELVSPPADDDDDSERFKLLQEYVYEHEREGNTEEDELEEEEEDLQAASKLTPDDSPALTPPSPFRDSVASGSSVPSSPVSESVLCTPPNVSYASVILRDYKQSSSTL

[19] = biological target: Metabotropic glutamate receptor 7 (Homo sapiens) (UniProt Q14831); assay: Positive allosteric modulation of mGlu7 receptor (unknown origin) assessed as potentiation of glutamate-induced response by cell-based assay; how it was run: as §1
[20] = biological target: T1, Metabotropic glutamate receptor 1; assay: Positive allosteric modulation of human mGlu1 receptor in HEK293 cells assessed as potentiation of glutamate-induced calcium mobiliztion by Fluo-4AM dye based fluorescence analysis; assay type: functional, cell-based
Target sequence in this assay (Q13255 whole entry): as the sequence (Q13255 whole entry Y632H) above, with H632Y counted along it

[21] = tested on: Metabotropic glutamate receptor 1 (Homo sapiens), Q13255 [P1014S]; assay: Agonist activity at human mGlu1 P1014S mutant receptor expressed in HEK293 cells assessed as calcium mobilization at > 1 uM uM by Fluo-4AM dye based fluorescence analysis; assay type: functional, cell-based
Chain of Metabotropic glutamate receptor 1 (Homo sapiens), Q13255 [P1014S] (Q13255 whole entry P1014S): as the sequence (Q13255 whole entry Y632H) above, with H632Y, P1014S counted along it

[22] = Ratio of drug level in brain to plasma of Sprague-Dawley rat at 0.2 mg/kg, iv after 0.25 hrs by LC-MS/MS analysis; conditions: read-out: BPR
[23] = Plasma concentration in Sprague-Dawley rat at 0.2 mg/kg, iv after 0.25 hrs by LC-MS/MS analysis
[24] = biological target: Metabotropic glutamate receptor 6 (Homo sapiens) (UniProt O15303); assay: Positive allosteric modulation of mGlu6 receptor (unknown origin) assessed as potentiation of glutamate-induced response by cell-based assay; how it was run: as §1
[25] = tested on: Hippocampus; assay: Toxic epileptiform activity in C57BL/6 mouse CA3 region of hippocampus assessed as frequency of spike activity at 10 uM by electrophysiolgy method (reference value: 0.99 +/- 0.38 Hz); assay type: toxicity, tissue-based
How it was run: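 Mouse hippocampal slices with extracellular recording from the CA3 pyramidal cell body layer. Compound (10 μM) or DHPG (50 μM) was bath-applied, and the frequency of spontaneous spikes was compared with baseline. n = 6 per agent, paired t test.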

[26] = tested on: Metabotropic glutamate receptor 1 (Homo sapiens), Q13255 [A683E]; assay: Agonist activity at human mGlu1 A683E mutant receptor expressed in HEK293 cells assessed as calcium mobilization at > 1 uM uM by Fluo-4AM dye based fluorescence analysis; assay type: functional, cell-based
Chain of Metabotropic glutamate receptor 1 (Homo sapiens), Q13255 [A683E] (Q13255 whole entry A683E): as the sequence (Q13255 whole entry Y632H) above, with H632Y, A683E counted along it

[27] = Half life in Sprague-Dawley rat at 0.2 mg/kg, iv by LC-MS/MS analysis; conditions: in vivo
[28] = Intrinsic clearance in human liver microsomes at 1 uM by LC-MS/MS analysis; assay type: ADME; conditions: read-out: CLH

Question: What does the source list for `Cc1ccoc1C(=O)Nc1ccc(N2C(=O)c3cccc(F)c3C2=O)c(Cl)c1`?
Answer: fold change (FC) [1]: < 2; fold change (FC) [2]: < 2; IC50 [3]: > 30000 nM; IC50 [4]: > 30000 nM; Fu [5]: 0.051; %max [6]: 103%; fold change (FC) [7]: 11.4; IC50 [8]: 25200 nM; clearance [9]: 13.3 mL/min/kg; Fu [10]: 0.03; MRT [11]: 64.1 min; EC50 [12]: 40.7 nM; %max [13]: 122%; concentration [14]: 9.2 µM; %max [15]: 98%; Ratio EC50 [16]: 34.9; CLint scaled at 1 µM [17]: 2.7 mL/min/kg; Activity [18]: 40%; fold change (FC) [19]: 7; EC50 ([20]; read-out: EC50): 31.8 nM; EC50 ([20]; read-out: pEC50 (converted)): 32.4 nM; Activity [21]: 40%; Kp at 0.25 h [22]: 1.02; concentration at 0.25 h [23]: 200 ng/mL; fold change (FC) [24]: 6.7; Activity [25]: 1.16 Hz; Activity [26]: 40%; half-life [27]: 53.6 min; CLint scaled at 1 µM [28]: 3.1 mL/min/kg
